Experimental data of several laboratories.
Protocols differ between the studies behind these lines.
Observed: cell growth or viability

SMILES	cell line	technique	concentration	time	measurement	value
CCc1c(C)c2ccc(OCc3nnc(S)n3N)c(C)c2oc1=O	MDA-MB-231	MTT	1000 µg/mL	–	viability	5.38%
Cc1c(C(=O)O)ccc2c3n(nc12)[C@@H]1[C@H](C3)N(CC2CC2)[C@@]2(C(=O)Nc3cc(Cl)ccc32)[C@H]1c1cccc(Cl)c1F	hTERT-RPE1	ATP luminescence	–	72 h	GI50	21 nM
CCNC(=S)NNC(=O)COc1ccc2c(C)c(CC)c(=O)oc2c1C	MDA-MB-231	MTT	62.5 µg/mL	–	viability	84.5%
CC(C)C[C@@H]1NC(=O)[C@@H](N(C)C(=O)[C@H](CC2CCC2)NC(=O)[C@@H]2C[C@@H](F)CN2C(=O)C2(C(F)(F)F)CC(F)(F)C2)CCCCNC(=O)C2(CC2)NC(=O)[C@H](Cc2cc(Cl)ccc2Cl)N(C)C1=O	NCI-H526	MTT	–	5 days	GI50	240 nM
O=C(C=Cc1ccccc1)Nc1cccc(-c2ccnc(N3CCC(O)CC3)c2)c1	MDA-MB-231	MTT	5 µM	–	inhibition	61.6%
CCc1c(C)c2ccc(OCC=Cc3ccccc3)c(C)c2oc1=O	MDA-MB-231	MTT	1000 µg/mL	–	viability	2.75%
CCC[C@H]1NC(=O)[C@H](Cc2cc(Cl)ccc2-c2cnn(C)c2)N(C)C(=O)[C@H](CC(C)C)NC(=O)[C@@H](N(C)C(=O)[C@H](CCCCN2CCOCC2)NC(=O)[C@@H](c2cccnc2)C2CCCCC2)CCCCNC1=O	NCI-H526	MTT	–	5 days	GI50	3400 nM
C[C@@H]1CC[C@@H]([C@@](O)(CNCc2ccccc2)COCc2ccc(F)cc2)[C@H](OCc2ccc(F)cc2)C1	MDA-MB-231	MTT	30 µM	72 h	inhibition	98.8%
CC(=NNC(=O)COc1ccc2c(C)c(Cc3ccccc3)c(=O)oc2c1C)c1ccc(Br)cc1	MDA-MB-231	MTT	1000 µg/mL	–	viability	15.1%
C[C@@H]1CC[C@@H]([C@](C)(O)CNCc2ccccc2)[C@H](OCc2ccccc2)C1	MDA-MB-231	MTT	10 µM	72 h	inhibition	76.8%
C=CC(=O)NC1CCN(c2ncc3ncnc(Nc4ccc(Oc5ccc6c(c5)ncn6C)c(C)c4)c3n2)CC1	LCLC-103H	–	–	–	EC50	2.82 nM
COc1ccc(CNC[C@](O)(COCc2ccc(OC)cc2)[C@@H]2CC[C@@H](C)C[C@H]2OCc2ccc(OC)cc2)cc1	MDA-MB-231	MTT	10 µM	72 h	inhibition	96.8%
Cc1c(Cc2ccccc2)c(=O)oc2c(C)c(OCC(=O)NN=Cc3ccc(Cl)cc3)ccc12	MDA-MB-231	MTT	1000 µg/mL	–	viability	17.1%
Cc1cccc(/C=C/C(=O)Nc2cc(-c3ccnc(N4CCC(O)CC4)c3)ccn2)c1	MDA-MB-231	MTT	5 µM	–	inhibition	75.6%
COc1cccc(CNC[C@@](C)(O)[C@@H]2CC[C@@H](C)C[C@H]2OCc2ccccc2)c1	MDA-MB-231	MTT	30 µM	72 h	inhibition	95.3%
